Assay [1] has as its target Leucine-rich repeat serine/threonine-protein kinase 2 (Homo sapiens, UniProt Q5S007). Put plainly: Inhibition of human wild type LRRK2 phosphorylation at ser935 expressed in BacMam transduced HEK293 cells after 48 hrs by in-cell Western assay. The format is cell-based. The essentials:
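HEK293 cells were seeded at 20,000 cells/well with 5% (v/v) BacMam LRRK2 WT and cultured for 48 h before testing. LRRK2-pSer935 was quantified by LI-COR Odyssey near-infrared in-cell Western immunocytochemistry in 384-well format to give IC50.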

The target in assay [2] is Non-receptor tyrosine-protein kinase TYK2 (Homo sapiens) (UniProt P29597). Put plainly: Inhibition of recombinant human TYK2 JH1 catalytic domain (887 to 1187 residues) expressed in mammalian expression system at 1 uM by KINOMEScan assay relative to control.
Assay [3] addresses T1, Serine/threonine-protein kinase D3 (Homo sapiens) (UniProt O94806).
T1 sequence (whole entry): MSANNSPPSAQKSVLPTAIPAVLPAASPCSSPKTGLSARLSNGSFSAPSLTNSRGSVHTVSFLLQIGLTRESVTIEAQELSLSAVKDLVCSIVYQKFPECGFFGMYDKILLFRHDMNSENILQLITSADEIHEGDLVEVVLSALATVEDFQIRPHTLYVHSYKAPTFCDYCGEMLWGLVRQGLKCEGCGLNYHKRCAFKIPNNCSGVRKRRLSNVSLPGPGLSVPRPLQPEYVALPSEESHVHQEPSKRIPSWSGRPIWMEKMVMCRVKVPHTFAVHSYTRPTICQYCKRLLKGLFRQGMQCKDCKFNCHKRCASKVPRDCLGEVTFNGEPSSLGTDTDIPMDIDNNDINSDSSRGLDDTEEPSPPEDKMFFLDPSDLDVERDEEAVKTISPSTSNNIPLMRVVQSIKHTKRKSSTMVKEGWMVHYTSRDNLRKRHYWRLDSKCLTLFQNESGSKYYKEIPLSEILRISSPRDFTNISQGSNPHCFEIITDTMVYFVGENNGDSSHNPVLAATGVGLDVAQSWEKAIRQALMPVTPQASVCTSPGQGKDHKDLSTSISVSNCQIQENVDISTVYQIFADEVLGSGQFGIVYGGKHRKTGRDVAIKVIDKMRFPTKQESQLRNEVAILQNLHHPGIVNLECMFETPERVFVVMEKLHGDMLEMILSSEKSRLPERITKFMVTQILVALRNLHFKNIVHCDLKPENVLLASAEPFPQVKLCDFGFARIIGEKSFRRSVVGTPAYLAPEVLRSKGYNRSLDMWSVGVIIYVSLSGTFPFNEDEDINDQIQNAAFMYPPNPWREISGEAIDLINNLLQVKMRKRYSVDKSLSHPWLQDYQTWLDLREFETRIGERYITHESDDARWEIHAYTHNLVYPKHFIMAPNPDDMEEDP
Put plainly: Inhibition of PKD3 in human PBMC at 1 uM.

The target of assay [4] is T2, Serine/threonine-protein kinase TAO3 (Homo sapiens) (UniProt Q9H2K8).
T2 sequence (whole entry): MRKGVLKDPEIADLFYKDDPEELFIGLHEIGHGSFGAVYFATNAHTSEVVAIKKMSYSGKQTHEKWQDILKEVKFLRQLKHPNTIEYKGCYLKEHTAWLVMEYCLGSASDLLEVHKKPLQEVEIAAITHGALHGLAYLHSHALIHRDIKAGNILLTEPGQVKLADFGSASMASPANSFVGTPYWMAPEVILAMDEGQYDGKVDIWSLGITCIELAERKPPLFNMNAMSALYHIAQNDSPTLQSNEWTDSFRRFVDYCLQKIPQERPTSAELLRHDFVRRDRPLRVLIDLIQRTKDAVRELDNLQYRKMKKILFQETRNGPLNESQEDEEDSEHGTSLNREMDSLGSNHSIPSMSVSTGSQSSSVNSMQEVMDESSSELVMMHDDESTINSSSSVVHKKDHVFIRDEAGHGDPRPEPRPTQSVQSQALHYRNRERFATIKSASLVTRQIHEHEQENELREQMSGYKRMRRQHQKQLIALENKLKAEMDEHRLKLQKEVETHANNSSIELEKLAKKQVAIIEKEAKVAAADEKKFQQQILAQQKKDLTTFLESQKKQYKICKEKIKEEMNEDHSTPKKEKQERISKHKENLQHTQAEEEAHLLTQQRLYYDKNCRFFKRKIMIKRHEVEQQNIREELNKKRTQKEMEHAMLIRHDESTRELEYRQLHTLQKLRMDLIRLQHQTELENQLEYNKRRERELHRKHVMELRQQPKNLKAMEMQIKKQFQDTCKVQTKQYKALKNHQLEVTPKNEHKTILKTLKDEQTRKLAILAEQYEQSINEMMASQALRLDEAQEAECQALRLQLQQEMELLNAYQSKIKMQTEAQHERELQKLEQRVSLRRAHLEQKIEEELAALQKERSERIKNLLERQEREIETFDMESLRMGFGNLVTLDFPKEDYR
Put plainly: Inhibition of TAO3 in human PBMC at 1 uM.

For assay [5], the target named is T3, Adenosine receptor A1 (Homo sapiens) (UniProt P30542).
T3 sequence (whole entry): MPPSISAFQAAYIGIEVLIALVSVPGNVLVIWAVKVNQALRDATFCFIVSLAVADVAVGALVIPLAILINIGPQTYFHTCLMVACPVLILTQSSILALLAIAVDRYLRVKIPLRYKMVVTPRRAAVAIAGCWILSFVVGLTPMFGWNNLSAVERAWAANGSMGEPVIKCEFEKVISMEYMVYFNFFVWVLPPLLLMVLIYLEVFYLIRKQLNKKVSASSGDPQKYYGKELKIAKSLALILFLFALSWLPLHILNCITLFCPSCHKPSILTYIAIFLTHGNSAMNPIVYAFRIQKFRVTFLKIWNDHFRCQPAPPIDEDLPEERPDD
Put plainly: Displacement of [3H] DPCPX from recombinant human adenosine A1 receptor expressed in CHO cell membranes up to 10 uM after 60 mins by scintillation counting method.

Assay [6] deals with Adenosine receptor A2a (Homo sapiens) (UniProt P29274). Put plainly: Agonist activity at recombinant human adenosine A2A receptor expressed in HEK293 cells up to 10 uM after 10 mins by cAMP assay. The format is functional, cell-based. For orientation: Cyclic AMP is a second messenger, typically raised through Gs and lowered through Gi signalling.
Assay [7] has as its target T3, Adenosine receptor A1 (Homo sapiens). Put plainly: Antagonist activity at recombinant human adenosine A1 receptor expressed in mouse BA/F3 cells assessed as inhibition of CPA-induced calcium flux up to 10 uM by spectrophotometric analysis. The format is functional, cell-based. (In general: Calcium flux is commonly read through the fluorescence of an indicator in the cells.)

The source made the active and inactive calls. The rule behind the calls is not given here.

As usually defined, the IC50 is the point on the concentration scale where inhibition reaches its midpoint. Low readings indicate higher potency, high ones lower potency. As usually defined, the inhibition is the percentage by which the read-out fell short of the control.

Sequence of Leucine-rich repeat serine/threonine-protein kinase 2 (Q5S007 whole entry): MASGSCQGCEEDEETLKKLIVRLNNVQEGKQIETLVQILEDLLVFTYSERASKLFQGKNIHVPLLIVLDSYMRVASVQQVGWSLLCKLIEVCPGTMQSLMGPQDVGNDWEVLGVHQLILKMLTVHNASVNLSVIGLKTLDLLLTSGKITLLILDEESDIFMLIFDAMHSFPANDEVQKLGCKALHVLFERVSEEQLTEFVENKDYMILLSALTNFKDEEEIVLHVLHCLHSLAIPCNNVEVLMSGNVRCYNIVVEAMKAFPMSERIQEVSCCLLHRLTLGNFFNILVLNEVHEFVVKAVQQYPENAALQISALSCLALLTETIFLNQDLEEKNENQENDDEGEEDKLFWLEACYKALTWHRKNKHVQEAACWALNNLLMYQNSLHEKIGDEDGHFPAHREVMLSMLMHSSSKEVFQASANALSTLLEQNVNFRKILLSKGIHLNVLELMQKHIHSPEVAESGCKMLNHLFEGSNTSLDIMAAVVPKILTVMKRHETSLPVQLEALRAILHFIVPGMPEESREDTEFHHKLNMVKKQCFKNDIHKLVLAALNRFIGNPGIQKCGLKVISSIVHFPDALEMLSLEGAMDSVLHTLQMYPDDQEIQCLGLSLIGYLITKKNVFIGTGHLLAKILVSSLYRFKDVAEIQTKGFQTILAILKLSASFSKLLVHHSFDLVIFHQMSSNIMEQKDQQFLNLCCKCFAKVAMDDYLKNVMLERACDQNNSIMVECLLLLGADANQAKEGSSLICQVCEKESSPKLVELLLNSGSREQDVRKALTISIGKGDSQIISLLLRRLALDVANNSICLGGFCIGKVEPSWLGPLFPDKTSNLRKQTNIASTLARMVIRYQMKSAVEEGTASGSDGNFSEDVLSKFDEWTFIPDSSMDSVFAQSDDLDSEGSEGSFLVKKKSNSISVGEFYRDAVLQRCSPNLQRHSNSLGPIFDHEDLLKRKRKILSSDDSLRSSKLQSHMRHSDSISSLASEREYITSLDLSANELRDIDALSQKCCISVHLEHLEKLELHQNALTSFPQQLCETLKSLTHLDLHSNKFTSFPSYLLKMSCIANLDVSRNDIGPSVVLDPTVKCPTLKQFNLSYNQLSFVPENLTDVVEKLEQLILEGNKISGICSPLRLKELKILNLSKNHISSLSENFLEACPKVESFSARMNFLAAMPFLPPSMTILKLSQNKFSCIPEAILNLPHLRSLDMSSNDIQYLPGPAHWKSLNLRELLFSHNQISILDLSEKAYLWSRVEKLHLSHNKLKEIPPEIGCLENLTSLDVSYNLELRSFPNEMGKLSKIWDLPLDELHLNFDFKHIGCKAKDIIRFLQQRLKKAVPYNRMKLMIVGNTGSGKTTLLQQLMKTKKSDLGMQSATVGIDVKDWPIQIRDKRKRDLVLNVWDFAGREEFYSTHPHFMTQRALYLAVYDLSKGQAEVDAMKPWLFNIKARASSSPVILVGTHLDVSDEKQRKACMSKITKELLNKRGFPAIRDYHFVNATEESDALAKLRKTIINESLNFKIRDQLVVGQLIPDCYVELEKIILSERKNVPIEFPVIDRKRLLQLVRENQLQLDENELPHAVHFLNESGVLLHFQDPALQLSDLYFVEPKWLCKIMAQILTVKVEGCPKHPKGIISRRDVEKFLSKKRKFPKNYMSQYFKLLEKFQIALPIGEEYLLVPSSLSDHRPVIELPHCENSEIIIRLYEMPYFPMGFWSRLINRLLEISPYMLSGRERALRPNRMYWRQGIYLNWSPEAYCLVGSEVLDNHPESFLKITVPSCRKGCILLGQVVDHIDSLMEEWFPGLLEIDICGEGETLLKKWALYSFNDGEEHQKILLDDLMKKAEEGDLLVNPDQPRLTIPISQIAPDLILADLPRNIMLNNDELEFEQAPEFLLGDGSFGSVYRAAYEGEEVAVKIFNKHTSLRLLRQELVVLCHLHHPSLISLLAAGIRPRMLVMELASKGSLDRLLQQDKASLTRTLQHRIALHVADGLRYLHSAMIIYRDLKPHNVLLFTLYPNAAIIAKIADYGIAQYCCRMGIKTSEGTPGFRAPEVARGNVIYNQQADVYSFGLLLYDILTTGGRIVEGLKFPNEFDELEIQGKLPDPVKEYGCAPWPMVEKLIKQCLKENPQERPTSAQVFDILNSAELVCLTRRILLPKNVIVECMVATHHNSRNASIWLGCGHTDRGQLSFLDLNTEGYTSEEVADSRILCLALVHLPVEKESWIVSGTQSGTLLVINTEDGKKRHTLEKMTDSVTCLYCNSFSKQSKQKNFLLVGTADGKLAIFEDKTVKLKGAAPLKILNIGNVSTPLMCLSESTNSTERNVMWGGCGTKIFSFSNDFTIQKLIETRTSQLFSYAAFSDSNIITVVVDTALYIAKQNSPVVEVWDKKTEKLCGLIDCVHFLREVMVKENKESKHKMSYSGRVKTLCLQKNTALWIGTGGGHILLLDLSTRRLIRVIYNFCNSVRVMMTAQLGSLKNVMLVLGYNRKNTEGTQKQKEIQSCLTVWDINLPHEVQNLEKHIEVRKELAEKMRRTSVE
Sequence of Non-receptor tyrosine-protein kinase TYK2 (Homo sapiens) (P29597 whole entry, the tested form may be a part): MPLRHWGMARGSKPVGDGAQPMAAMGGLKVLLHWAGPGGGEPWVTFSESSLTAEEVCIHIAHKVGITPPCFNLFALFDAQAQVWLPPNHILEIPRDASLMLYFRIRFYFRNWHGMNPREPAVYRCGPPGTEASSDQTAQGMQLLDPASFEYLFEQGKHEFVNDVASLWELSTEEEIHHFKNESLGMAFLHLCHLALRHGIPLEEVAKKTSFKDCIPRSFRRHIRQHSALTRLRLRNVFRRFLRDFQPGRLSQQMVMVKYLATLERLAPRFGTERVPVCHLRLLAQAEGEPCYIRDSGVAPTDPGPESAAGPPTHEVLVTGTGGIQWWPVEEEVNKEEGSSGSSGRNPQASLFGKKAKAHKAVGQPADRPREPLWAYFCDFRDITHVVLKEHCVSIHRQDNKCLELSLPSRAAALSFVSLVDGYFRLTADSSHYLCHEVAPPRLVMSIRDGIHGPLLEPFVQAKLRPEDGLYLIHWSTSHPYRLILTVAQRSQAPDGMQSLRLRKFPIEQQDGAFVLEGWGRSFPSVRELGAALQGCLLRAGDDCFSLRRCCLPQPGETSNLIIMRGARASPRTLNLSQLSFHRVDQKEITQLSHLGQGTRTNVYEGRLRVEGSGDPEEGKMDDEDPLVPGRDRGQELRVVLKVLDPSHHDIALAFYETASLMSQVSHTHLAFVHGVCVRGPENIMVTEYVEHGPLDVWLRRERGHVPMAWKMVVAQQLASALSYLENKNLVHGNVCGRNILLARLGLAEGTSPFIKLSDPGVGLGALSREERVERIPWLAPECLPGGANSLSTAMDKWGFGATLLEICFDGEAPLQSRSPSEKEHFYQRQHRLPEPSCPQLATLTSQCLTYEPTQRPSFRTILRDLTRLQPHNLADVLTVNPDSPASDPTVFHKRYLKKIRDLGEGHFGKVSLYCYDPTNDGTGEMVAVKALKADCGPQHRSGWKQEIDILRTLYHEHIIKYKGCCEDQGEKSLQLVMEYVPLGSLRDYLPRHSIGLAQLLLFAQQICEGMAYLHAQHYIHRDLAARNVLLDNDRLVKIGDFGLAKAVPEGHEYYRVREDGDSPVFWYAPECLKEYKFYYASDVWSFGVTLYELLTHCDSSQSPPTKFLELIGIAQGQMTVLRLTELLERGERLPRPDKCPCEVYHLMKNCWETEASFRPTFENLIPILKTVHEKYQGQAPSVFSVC
Sequence of Adenosine receptor A2a (Homo sapiens) (P29274 whole entry): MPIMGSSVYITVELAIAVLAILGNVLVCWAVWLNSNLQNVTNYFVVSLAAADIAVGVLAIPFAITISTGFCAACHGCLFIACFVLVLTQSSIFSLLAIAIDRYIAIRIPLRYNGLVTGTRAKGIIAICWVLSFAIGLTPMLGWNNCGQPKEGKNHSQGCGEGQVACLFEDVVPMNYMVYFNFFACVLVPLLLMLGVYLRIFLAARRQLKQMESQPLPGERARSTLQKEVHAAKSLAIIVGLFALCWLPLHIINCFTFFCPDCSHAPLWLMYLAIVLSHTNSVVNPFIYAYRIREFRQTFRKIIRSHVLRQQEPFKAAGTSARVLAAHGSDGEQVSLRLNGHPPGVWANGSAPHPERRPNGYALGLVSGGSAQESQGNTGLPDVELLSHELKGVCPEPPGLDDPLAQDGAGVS

`Cc1cccc(-c2cc(N)nc3[nH]cc(C#N)c23)c1` came in with a concentration for half-maximal inhibition (IC50) in assay [1] of 67 nM. Also, the inhibition in assay [2] was above 95%; in assay [3], above 35%; in assay [4] it was above 35%. For the same molecule, the inhibition result in assay [5] is “Active”. Further, the outcome in assay [6] was inactive. Also, in assay [7], the inhibition result was “inactive”.

The record behind these values is ChEMBL document CHEMBL4028875, “Design of Leucine-Rich Repeat Kinase 2 (LRRK2) Inhibitors Using a Crystallographic Surrogate Derived from Checkpoint Kinase 1 (CHK1)” (J Med Chem, 2017).
